Converted amounts (≈) assume the structure as drawn.
Assays:
[1] = biological target: Procathepsin L (Homo sapiens, UniProt P07711); assay: Inhibition of human recombinant CatL assessed as suppression of enzyme-mediated Z-Phe-Arg-AMC cleavage by QFRET assay
Summary of the method: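 Recombinant human Cat L at 0.1 nM final was preincubated with compound for 30 min, then Z-Phe-Arg-AMC (10 μM final) was added. QFRET cleavage was run 1 h at room temperature and stopped with acetic acid. Fluorescence read at ex 360/em 425 nm; IC50 by variable-slope nonlinear regression.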

[2] = Aqueous solubility of the compound at pH 7.4; settings: buffer
[3] = biological target: T1, Cathepsin K (Homo sapiens, UniProt P43235); assay: Inhibition of human recombinant CatK assessed as suppression of enzyme-mediated Z-Phe-Arg-AMC cleavage incubated for 1 hrs by QFRET assay
T1 sequence (P43235 whole entry): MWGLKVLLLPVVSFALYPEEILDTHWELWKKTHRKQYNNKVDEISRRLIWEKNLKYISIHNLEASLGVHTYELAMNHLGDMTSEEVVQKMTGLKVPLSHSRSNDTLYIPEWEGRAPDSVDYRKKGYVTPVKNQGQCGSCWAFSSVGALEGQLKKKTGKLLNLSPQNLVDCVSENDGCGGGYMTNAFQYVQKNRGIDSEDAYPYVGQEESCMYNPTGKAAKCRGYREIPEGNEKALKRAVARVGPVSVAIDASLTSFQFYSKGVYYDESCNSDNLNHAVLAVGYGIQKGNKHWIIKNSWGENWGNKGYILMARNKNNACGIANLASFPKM

[4] = Intrinsic clearance in human liver microsomes assessed as metabolic turnover
[5] = Intrinsic clearance in rat liver microsomes assessed as metabolic turnover
[6] = biological target: Cathepsin B (Homo sapiens, UniProt P07858); assay: Inhibition of human recombinant CatB assessed as suppression of enzyme-mediated Z-Arg-Arg-AMC cleavage by QFRET assay
Summary of the method: (§1)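 Recombinant human Cat B at 0.5 nM final was preincubated with compound for 30 min at room temperature. Z-Arg-Arg-AMC (100 μM final) was added in potassium phosphate buffer, pH 6.4, incubated 1 h, then stopped with acetic acid. Fluorescence read at ex 360/em 425 nm with background correction; IC50 by nonlinear regression.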

[7] = biological target: Cathepsin S (Homo sapiens, UniProt P25774); assay: Inhibition of human recombinant CatS assessed as suppression of enzyme-mediated Z-Val-Val-Arg-AMC cleavage by QFRET assay
Summary of the method: as §1, with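 “S” for “B”, “Z-Val-Val-Arg-AMC” for “Z-Arg-Arg-AMC”, “AMC fluorescence” for “Fluorescence”, “nm;” for “nm with background correction;”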

[8] = Lipophilicity, log D of the compound at pH 7.4; settings: buffer
[9] = Intrinsic clearance in rat hepatocytes assessed as metabolic turnover measured per 10^6 cells; type: ADME, cell-based, Hepatocyte
Summary of the method: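 Intrinsic clearance from in vitro hepatocyte incubation, expressed in μL/min/10⁶ cells. Each value is the mean of at least n = 2 experiments.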

Cathepsin S, sequence (P25774 whole entry): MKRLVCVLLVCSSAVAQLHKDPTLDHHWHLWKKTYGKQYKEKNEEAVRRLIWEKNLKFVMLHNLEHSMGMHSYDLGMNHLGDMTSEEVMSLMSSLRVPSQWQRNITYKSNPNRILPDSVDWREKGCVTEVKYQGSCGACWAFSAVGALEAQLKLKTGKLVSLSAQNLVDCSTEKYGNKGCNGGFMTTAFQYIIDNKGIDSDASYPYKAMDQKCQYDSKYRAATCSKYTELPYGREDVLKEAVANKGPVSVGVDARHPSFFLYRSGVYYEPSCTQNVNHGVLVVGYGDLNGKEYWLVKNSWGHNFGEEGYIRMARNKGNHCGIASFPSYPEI
Procathepsin L, sequence (P07711 whole entry): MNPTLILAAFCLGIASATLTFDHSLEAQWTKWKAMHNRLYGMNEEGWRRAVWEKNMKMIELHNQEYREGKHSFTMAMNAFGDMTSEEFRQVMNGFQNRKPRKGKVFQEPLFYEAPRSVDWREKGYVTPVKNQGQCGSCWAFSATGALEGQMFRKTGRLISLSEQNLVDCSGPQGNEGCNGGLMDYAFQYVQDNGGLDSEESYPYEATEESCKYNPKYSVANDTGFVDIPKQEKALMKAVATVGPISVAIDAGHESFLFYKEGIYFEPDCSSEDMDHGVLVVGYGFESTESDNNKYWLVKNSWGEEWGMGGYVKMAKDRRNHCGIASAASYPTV

Compound	IC50 [1]	solubility [2]	IC50 [3]	microsomal CLint [4]	microsomal CLint [5]	IC50 [6]	IC50 [7]	logD [8]	IC50 ([1]; read-out: IC50)	hepatocyte CLint [9]
CS(=O)(=O)c1ccc2c3c([nH]c2c1)CCN(C(=O)[C@@H]1CCCC[C@H]1C(=O)NC1(C#N)CC1)C3	Not Active	902 µM (≈ 423 µg/mL)	34 nM	< 2 µL/min/mg	7.2 µL/min/mg	> 2900 nM	> 4000 nM	1.5		
CS(=O)(=O)c1cccc2c3c([nH]c12)CCN(C(=O)[C@@H]1CCCC[C@H]1C(=O)NC1(C#N)CC1)C3	Not Active	1600 µM (≈ 750 µg/mL)	17 nM	4 µL/min/mg	23 µL/min/mg	> 2900 nM	> 4000 nM	1.7		
N#CCNC(=O)[C@@H]1CCCC[C@H]1C(=O)N1CCN(c2ccccc2)CC1		640 µM (≈ 227 µg/mL)	7 nM	7.7 µL/min/mg	115 µL/min/mg	455 nM	1030 nM	1.8	> 100000 nM	
CC(C)(F)C[C@H](N[C@@H](c1ccc(-c2ccc(S(C)(=O)=O)cc2)cc1)C(F)(F)F)C(=O)NC1(C#N)CC1 [ODANACATIB]			< 1 nM				183 nM			
N#Cc1cccc2c3c([nH]c12)CCN(C(=O)[C@@H]1CCCC[C@H]1C(=O)NC1(C#N)CC1)C3	Not Active	400 µM (≈ 166 µg/mL)	2 nM	34 µL/min/mg	80 µL/min/mg	> 2900 nM	> 4000 nM	2.5		
Cc1cccc2c3c([nH]c12)CCN(C(=O)[C@@H]1CCCC[C@H]1C(=O)NC1(C#N)CC1)C3	Not Active	510 µM (≈ 206 µg/mL)	3 nM	25 µL/min/mg	179 µL/min/mg	> 2900 nM	> 4000 nM	3		
N#CC1(NC(=O)[C@@H]2CCCC[C@H]2C(=O)N2CCc3[nH]c4c(OC(F)(F)F)cccc4c3C2)CC1	Not Active	120 µM (≈ 56.9 µg/mL)	2 nM	19 µL/min/mg	53 µL/min/mg	> 2900 nM	> 4000 nM	4		
N#CC1(NC(=O)[C@@H]2CCCC[C@H]2C(=O)N2CCc3[nH]c4cccc(F)c4c3C2)CC1	Not Active	128 µM (≈ 52.3 µg/mL)	10 nM	57 µL/min/mg	322 µL/min/mg	> 2900 nM	> 4000 nM	3.2		
N#CC1(NC(=O)[C@@H]2CCCC[C@H]2C(=O)N2CCc3[nH]c4c(Br)cccc4c3C2)CC1	Not Active		4 nM	43 µL/min/mg	164 µL/min/mg	> 2900 nM				
CS(=O)(=O)c1ccc2[nH]c3c(c2c1)CN(C(=O)[C@@H]1CCCC[C@H]1C(=O)NC1(C#N)CC1)CC3	Not Active	193 µM (≈ 90.4 µg/mL)		14 µL/min/mg		> 2900 nM	> 4000 nM			3.5 µL/min/1e6 cells
N#CCNC(=O)[C@@H]1CCCC[C@H]1C(=O)N1CCCCC1		> 4900 µM	73 nM	< 2 µL/min/mg	12 µL/min/mg	8750 nM	2110 nM	0.9	> 100000 nM	
CC(C)c1ccc2[nH]c3c(c2c1)CN(C(=O)[C@@H]1CCCC[C@H]1C(=O)NC1(C#N)CC1)CC3	Not Active	84 µM (≈ 36.3 µg/mL)	50 nM			> 2900 nM	> 4000 nM	4.1		
N#CC1(NC(=O)[C@@H]2CCCC[C@H]2C(=O)N2CCc3[nH]c4c(Cl)cccc4c3C2)CC1	Not Active		2 nM	46 µL/min/mg	226 µL/min/mg	> 2900 nM				
N#CCNC(=O)[C@@H]1CCCC[C@H]1C(=O)N1CC=CCC1			18 nM	4.5 µL/min/mg	41 µL/min/mg				> 100000 nM	
N#CC1(NC(=O)[C@@H]2CCCC[C@H]2C(=O)N2CCc3[nH]c4ccc(C(F)(F)F)cc4c3C2)CC1	Not Active	74 µM (≈ 33.9 µg/mL)		33 µL/min/mg	82 µL/min/mg	> 2900 nM	> 4000 nM	4.2		
N#CCNC(=O)[C@@H]1CCCC[C@H]1C(=O)N1CCc2ccccc2C1			2 nM	23 µL/min/mg	145 µL/min/mg	712 nM			3110 nM	
N#CC1(NC(=O)[C@@H]2CCCC[C@H]2C(=O)N2CCc3[nH]c4c(F)cccc4c3C2)CC1	Not Active	470 µM (≈ 192 µg/mL)	< 1 nM	55 µL/min/mg	311 µL/min/mg	> 2900 nM	> 4000 nM	3		
N#CC1(NC(=O)[C@@H]2CCCC[C@H]2C(=O)N2CCc3[nH]c4c(C(F)(F)F)cccc4c3C2)CC1	Not Active	150 µM (≈ 68.8 µg/mL)	5 nM	26 µL/min/mg	116 µL/min/mg	> 2900 nM	> 4000 nM	3.8		
COc1ccc2[nH]c3c(c2c1)CN(C(=O)[C@@H]1CCCC[C@H]1C(=O)NC1(C#N)CC1)CC3	Not Active	822 µM (≈ 346 µg/mL)		29 µL/min/mg		> 2900 nM	> 4000 nM	2.4		20 µL/min/1e6 cells
CSc1cccc2c3c([nH]c12)CCN(C(=O)[C@@H]1CCCC[C@H]1C(=O)NC1(C#N)CC1)C3	Not Active		4 nM	79 µL/min/mg	303 µL/min/mg	> 2900 nM	> 4000 nM			
N#CCNC(=O)[C@@H]1CCCC[C@H]1C(=O)N1CCc2[nH]c3ccc(F)cc3c2C1			< 1 nM	18 µL/min/mg	> 250 µL/min/mg	1420 nM			> 40000 nM	
COc1ccccc1C(C#N)NC(=O)[C@@H]1CCCC[C@H]1C(=O)N1CCN(Cc2ccc(F)cc2)CC1 (some centres undefined)			1 nM				76 nM			
C[C@@H](C#N)NC(=O)[C@@H]1CCCC[C@H]1C(=O)N1CCc2[nH]c3ccc(F)cc3c2C1			17.3 nM			73500 nM	> 70000 nM	3.5	> 40000 nM	
N#CC1(NC(=O)[C@@H]2CCCC[C@H]2C(=O)N2CCc3[nH]c4ccc(Cl)cc4c3C2)CC1	Not Active	130 µM (≈ 55.2 µg/mL)		87 µL/min/mg	> 350 µL/min/mg	> 2900 nM	> 4000 nM	3.7		
CCOc1cccc2c3c([nH]c12)CCN(C(=O)[C@@H]1CCCC[C@H]1C(=O)NC1(C#N)CC1)C3	Not Active	300 µM (≈ 130 µg/mL)	< 1 nM	13 µL/min/mg	62 µL/min/mg	> 2900 nM	> 4000 nM	3.1		
Cn1c2c(c3c(F)c(F)ccc31)CN(C(=O)[C@@H]1CCCC[C@H]1C(=O)NC1(C#N)CC1)CC2	Not Active	300 µM (≈ 132 µg/mL)	3 nM	170 µL/min/mg	> 350 µL/min/mg	> 2900 nM	> 4000 nM	2.8		
C[C@H](C#N)NC(=O)[C@@H]1CCCC[C@H]1C(=O)N1CCc2[nH]c3ccc(F)cc3c2C1		460 µM (≈ 182 µg/mL)	16.2 nM	12 µL/min/mg	> 250 µL/min/mg	44900 nM	> 100000 nM	3.1	> 100000 nM	
N#CC1(NC(=O)[C@@H]2CCCC[C@H]2C(=O)N2CCc3[nH]c4cc(F)ccc4c3C2)CC1	Not Active	540 µM (≈ 221 µg/mL)	4 nM	36 µL/min/mg	89 µL/min/mg	> 2900 nM	> 4000 nM	3		
CC(C)(C)[C@@H](C#N)NC(=O)[C@@H]1CCCC[C@H]1C(=O)N1CCc2[nH]c3ccc(F)cc3c2C1		74 µM (≈ 32.5 µg/mL)	785 nM	99 µL/min/mg	195 µL/min/mg	31200 nM	> 100000 nM	> 4.1	> 100000 nM	
N#CC(NC(=O)[C@@H]1CCCC[C@H]1C(=O)N1CCN(c2ccc(F)cc2)CC1)c1ccccc1 (some centres undefined)			3 nM				258 nM			

— ChEMBL document CHEMBL2163205 (J Med Chem, 2012)
